The record followed here is ChEMBL document CHEMBL1629558, “Effect of electrical current on the activities of antimicrobial agents against Pseudomonas aeruginosa, Staphylococcus aureus, and Staphylococcus epidermidis biofilms” (2009).

Structures are written as SMILES. In brackets after ≈: the same amount, converted by molar mass.

Format in all cases: functional
Test [1] concerns Staphylococcus aureus. As to the kind of experiment: Antimicrobial activity against Staphylococcus aureus Xen 30 biofilm assessed as log10 CFU/cm'2 in bacterial count. Put shortly:
(§1)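 Biofilms grown on Teflon coupons in a CDC biofilm reactor (1 ml of 10^8 CFU/ml inoculum, 37°C shaking 18 h, then 18 h at room temperature). Coupons then sat 24 h at room temperature in flow chambers with fresh medium ± drug ± direct current via graphite electrodes. Biofilm removed by vortex plus 5 min sonication, plated on blood agar (37°C, 5% CO2, 48 h). Triplicate; mean log10 CFU/cm2.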

Test [2] relates to Staphylococcus aureus. In words: Antimicrobial activity against Staphylococcus aureus Xen 30 biofilm assessed as log10 CFU/cm'2 in bacterial count in presence of 2000 microamperes of electric current by bioelectric effect assay. The method, boiled down: as §1
Test [3] deals with Staphylococcus epidermidis. In words: Antimicrobial activity against Staphylococcus epidermidis Xen 43 biofilm assessed as log10 CFU/cm'2 in bacterial count. The method, boiled down:
as §1

Test [4] deals with Staphylococcus epidermidis. As to the kind of experiment: Antimicrobial activity against Staphylococcus epidermidis Xen 43 biofilm assessed as log10 CFU/cm'2 in bacterial count in presence of 200 microamperes of electric current by bioelectric effect assay. Put shortly: as §1
Test [5] relates to Staphylococcus epidermidis. In words: Antimicrobial activity against Staphylococcus epidermidis Xen 43 by broth microdilution method. For orientation: Broth dilution looks for growth in wells or tubes with falling amounts of substance.
The test system of test [6] is Pseudomonas aeruginosa. In words: Antimicrobial activity against Pseudomonas aeruginosa Xen 5 by broth microdilution method. Put shortly: (§2)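 Planktonic MICs determined by CLSI broth microdilution; strains (MRSA Xen 30, P. aeruginosa Xen 5) stored at −70°C.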
The test system of test [7] is Pseudomonas aeruginosa. In words: Antimicrobial activity against Pseudomonas aeruginosa Xen 5 biofilm assessed as log10 CFU/cm'2 in bacterial count in presence of 2000 microamperes of electric current by bioelectric effect assay. The method, boiled down: as §1
The test system of test [8] is Pseudomonas aeruginosa. In words: Antimicrobial activity against Pseudomonas aeruginosa Xen 5 biofilm assessed as log10 CFU/cm'2 in bacterial count. The method, boiled down: as §1
In test [9] the test system is Staphylococcus aureus. In words: Antimicrobial activity against Staphylococcus aureus Xen 30 biofilm assessed as log10 CFU/cm'2 in bacterial count in presence of 200 microamperes of electric current by bioelectric effect assay. Put shortly:
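MRSA Xen 30 biofilms grown on Teflon coupons (12.5 mm) in a CDC biofilm reactor seeded with 1 ml of 10^8 CFU/ml: 18 h 37°C with shaking, then 18 h room temperature. Coupons were exposed in flow chambers to fresh medium ± antimicrobial with direct current for 24 h at room temperature. Biofilm was dislodged by vortex and sonication, then plated on blood agar. Counts are mean log10 CFU/cm2 from triplicate experiments.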

Test [10] concerns Staphylococcus aureus. In words: Antimicrobial activity against Staphylococcus aureus Xen 30 by broth microdilution method. Put shortly: as §2
Test [11] deals with Staphylococcus epidermidis. In words: Antimicrobial activity against Staphylococcus epidermidis Xen 43 biofilm assessed as log10 CFU/cm'2 in bacterial count in presence of 2000 microamperes of electric current by bioelectric effect assay. The method, boiled down: as §1
For test [12], the system named is Staphylococcus aureus. As to the kind of experiment: Antimicrobial activity against Staphylococcus aureus Xen 30 biofilm assessed as log10 CFU/cm'2 in bacterial count in presence of 20 microamperes of electric current by bioelectric effect assay. Put shortly:
as §1

The subject of test [13] is Pseudomonas aeruginosa. As to the kind of experiment: Antimicrobial activity against Pseudomonas aeruginosa Xen 5 biofilm assessed as log10 CFU/cm'2 in bacterial count in presence of 200 microamperes of electric current by bioelectric effect assay. The method, boiled down:
as §1

For the compound `CC(=O)NC[C@H]1CN(c2ccc(N3CCOCC3)c(F)c2)C(=O)O1` [LINEZOLID], the log10cfu in [1] amounted to 0.62; in test [2], 1.51; in test [3], 0.22; in test [4], 0.63. Moreover, inhibition of growth in test [5] (MIC) required 1 µg/mL (≈ 2.96 µM).

`CO/N=C(\C(=O)N[C@@H]1C(=O)N2C(C(=O)[O-])=C(C[N+]3(C)CCCC3)CS[C@H]12)c1csc(N)n1` showed an MIC in test [6] of 2 µg/mL (≈ 4.16 µM). Moreover, the log10cfu in test [7] was 1.43; in test [8], 0.96.

As for `CCCCCCCCCC(=O)N[C@@H](Cc1c[nH]c2ccccc12)C(=O)N[C@H](CC(N)=O)C(=O)N[C@@H](CC(=O)O)C(=O)N[C@@H]1C(=O)NCC(=O)N[C@@H](CCCN)C(=O)N[C@@H](CC(=O)O)C(=O)N[C@H](C)C(=O)N[C@@H](CC(=O)O)C(=O)NCC(=O)N[C@H](CO)C(=O)N[C@@H]([C@H](C)CC(=O)O)C(=O)N[C@@H](CC(=O)c2ccccc2N)C(=O)O[C@@H]1C`, the log10cfu is 1.94 in [9], 1.2 in [11], 1.63 in test [1] and -0.38 in test [3]. In addition, the results for the MIC in [10] and in test [5] were 1 µg/mL (≈ 0.617 µM) and 0.125 µg/mL (≈ 0.0771 µM), respectively.

Turning to `CN[C@H](CC(C)C)C(=O)N[C@H]1C(=O)N[C@@H](CC(N)=O)C(=O)N[C@H]2C(=O)N[C@H]3C(=O)N[C@H](C(=O)N[C@H](C(=O)O)c4cc(O)cc(O)c4-c4cc3ccc4O)[C@H](O)c3ccc(c(Cl)c3)Oc3cc2cc(c3O[C@@H]2O[C@H](CO)[C@@H](O)[C@H](O)[C@H]2O[C@H]2C[C@](C)(N)[C@H](O)[C@H](C)O2)Oc2ccc(cc2Cl)[C@H]1O` [VANCOMYCIN], the log10cfu is listed as 1.59 in test [9], 2.09 in test [11], -0.31 in test [1] and 0.7 in test [3].

For `O=C(O)c1cn(C2CC2)c2cc(N3CCNCC3)c(F)cc2c1=O` [CIPROFLOXACIN], the log10cfu is reported as 1.86 in test [7] and -0.63 in test [8].

Take `CC[C@H]1OC(=O)[C@H](C)[C@@H](O[C@H]2C[C@@](C)(OC)[C@@H](O)[C@H](C)O2)[C@H](C)[C@@H](O[C@@H]2O[C@H](C)C[C@H](N(C)C)[C@H]2O)[C@](C)(O)C[C@@H](C)C(=O)[C@H](C)[C@@H](O)[C@]1(C)O` [ERYTHROMYCIN]: the MIC worked out at 0.5 µg/mL (≈ 0.681 µM) in [10] and 0.125 µg/mL (≈ 0.17 µM) in test [5]. Besides, the log10cfu was -0.17 in test [1], 0.27 in [2], 0.7 in test [3] and 2.04 in [4].

As to `CO[C@H]1/C=C/O[C@@]2(C)Oc3c(C)c(O)c4c(O)c(c(/C=N/N5CCN(C)CC5)c(O)c4c3C2=O)NC(=O)/C(C)=C\C=C\[C@H](C)[C@H](O)[C@@H](C)[C@@H](O)[C@@H](C)[C@H](OC(C)=O)[C@@H]1C` [RIFAMPIN], the MIC was 2 µg/mL (≈ 2.43 µM) in [10] and no more than 0.125 µg/mL in test [5]. The log10cfu turned out to be 2.5 in test [11], 0.86 in test [1], 1.78 in test [2] and 0.17 in [3].

In the case of `COc1c(N2C[C@@H]3CCCN[C@@H]3C2)c(F)cc2c(=O)c(C(=O)O)cn(C3CC3)c12` [MOXIFLOXACIN], the MIC is 2 µg/mL (≈ 4.98 µM) in test [10] and no more than 0.125 µg/mL in test [5]. The log10cfu in [11] is 0.82; in test [1], 1.33; in test [12], 2.1; in test [3], -0.41.

As for `NC[C@H]1O[C@H](O[C@H]2[C@H](O)[C@@H](O[C@H]3O[C@H](CO)[C@@H](O)[C@H](N)[C@H]3O)[C@H](N)C[C@@H]2N)[C@H](N)C[C@@H]1O` [TOBRAMYCIN], the MIC in test [10] came to 4 µg/mL (≈ 8.56 µM); in [6], 1 µg/mL (≈ 2.14 µM); in [5], 0.25 µg/mL (≈ 0.535 µM). Moreover, the log10cfu in [11] worked out at 3.08; in [1] it was 0.86; in test [2], 2; in [13], 2.48; in [3], 0.2; in [8] it was 1.69.

For `CN(C)c1ccc(O)c2c1C[C@H]1C[C@H]3[C@H](N(C)C)C(O)=C(C(N)=O)C(=O)[C@@]3(O)C(O)=C1C2=O` [MINOCYCLINE], the MIC was 4 µg/mL (≈ 8.74 µM) in test [10] and 1 µg/mL (≈ 2.19 µM) in test [5]. The log10cfu is 0.7 in test [1], 2.04 in test [12], -0.18 in test [3] and 3.32 in test [4].

The term MIC denotes the least concentration at which growth counts as inhibited. A low value points to a more susceptible organism.
